Results taken from ChEMBL document CHEMBL1125789, “Synthesis and selective class III antiarrhythmic activity of novel N-heteroaralkyl-substituted 1-(aryloxy)-2-propanolamine and related propylamine derivatives” (J Med Chem, 1991).

Assays:
Canis familiaris [1] = test: Mean arterial pressure by the compound in open chest anesthetized dog, after iv administration at a dose of 0.50 mg/kg.; type: functional, Canis lupus familiaris, Artery; details: dose 0.5 mg/kg
Method in brief: (§1)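 Hemodynamics (heart rate, mean arterial pressure) recorded in pentobarbital-anesthetized (30 mg/kg iv, 5 mg/kg per h maintenance) open-chest mongrel dogs during the refractoriness study at BCL 300 ms. Readings were taken before and after iv or intraduodenal compound and expressed as change from control.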

Canis familiaris [2] = test: Ventricular conduction time by the compound in open chest anesthetized dog, after iv administration at a dose of 0.25 mg/kg.; type: functional, Canis lupus familiaris, Heart
Method in brief: (§2)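 Mongrel dogs were anesthetized with sodium pentobarbital (30 mg/kg iv, then 5 mg/kg per h), the chest opened, and the heart paced at BCL 300 ms. Compound was given iv or intraduodenally. Ventricular conduction time was taken as the interval between electrograms at the proximal and distal sites of the recording electrode array. 2-5 dogs per dose.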

Canis familiaris [3] = organism: Canis familiaris; test: repolarization to reach -60mV, in canine Purkinje Fibers at a concentration of 0.01 uM at 1000 ms (simulating normal heart rate); type: functional, Canis lupus familiaris, Purkinje fiber
Method in brief: (§3)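 Purkinje fiber bundles were stimulated with square-wave current pulses of 2.0 ms at twice threshold and equilibrated for at least 1 h, or until action potential parameters were steady. Each concentration was superfused for 45-60 min to reach steady state. Action potentials were recorded at four to six sites per fiber, under control and after drug.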

Canis familiaris [4] = organism: Canis familiaris; test: Maximum rate of rise of the upstroke of transmembrane potential, in canine Purkinje Fibers at a concentration of 0.03 uM at 300 ms (simulating tachycardia); type: functional; details: Canis lupus familiaris, Purkinje fiber
Method in brief: (§4)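 Isolated canine Purkinje fiber bundles were driven by square-wave pulses 2.0 ms long at 2× threshold and equilibrated ≥1 h to steady state. Each concentration was superfused 45–60 min before recording, and action potentials were sampled at 4–6 sites per fiber in control and after drug, giving Vmax and APD to −60 mV.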

Canis familiaris [5] = test: Heart beat by the compound in open chest anesthetized dog, after iv administration at a dose of 0.50 mg/kg.; type: functional, Canis lupus familiaris; details: dose 0.5 mg/kg; method in brief: as §1
Canis familiaris [6] = test: Atrial effective refractory period by the compound in open chest anesthetized dog, after iv administration at a dose of 0.50 mg/kg.; type: functional, Canis lupus familiaris, Cardiac atrium; details: dose 0.5 mg/kg
Method in brief: (§5)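 Open-chest mongrel dogs under sodium pentobarbital anesthesia (30 mg/kg iv plus 5 mg/kg per h), paced at basic cycle length 300 ms. Atrial effective refractory period was determined by electrical stimulation before and after iv or intraduodenal compound and reported as change from control.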

Canis familiaris [7] = organism: Canis familiaris; test: Maximum rate of rise of the upstroke of transmembrane potential, in canine Purkinje Fibers at a concentration of 0.01 uM at 1000 ms (simulating normal heart rate); type: functional; details: Canis lupus familiaris, Purkinje fiber; method in brief: as §4
Canis familiaris [8] = test: Atrial effective refractory period by the compound in open chest anesthetized dog, after iv administration at a dose of 0.25 mg/kg.; type: functional, Canis lupus familiaris, Cardiac atrium; method in brief: as §5
Canis familiaris [9] = test: Mean arterial pressure by the compound in open chest anesthetized dog, after iv administration at a dose of 0.25 mg/kg.; type: functional, Canis lupus familiaris, Artery; method in brief: as §1
Canis familiaris [10] = test: Ventricular effective refractory period by the compound in open chest anesthetized dog, after iv administration at a dose of 0.50 mg/kg.; type: functional, Canis lupus familiaris, Heart; details: dose 0.5 mg/kg
Canis familiaris [11] = test: Atrial effective refractory period by the compound in open chest anesthetized dog, after iv administration at a dose of 0.05 mg/kg.; type: functional, Canis lupus familiaris, Cardiac atrium; method in brief: as §5
Canis familiaris [12] = organism: Canis familiaris; test: Maximum rate of rise of the upstroke of transmembrane potential, in canine Purkinje Fibers at a concentration of 0.10 uM at 1000 ms (simulating normal heart rate); type: functional; details: Canis lupus familiaris, Purkinje fiber; method in brief: as §4
Canis familiaris [13] = test: Ventricular effective refractory period by the compound in open chest anesthetized dog, after iv administration at a dose of 0.25 mg/kg.; type: functional, Canis lupus familiaris, Heart
Canis familiaris [14] = test: Heart beat by the compound in open chest anesthetized dog, after iv administration at a dose of 0.05 mg/kg.; type: functional, Canis lupus familiaris; method in brief: as §1
Canis familiaris [15] = organism: Canis familiaris; test: repolarization to reach -60mV, in canine Purkinje Fibers at a concentration of 0.03 uM at 1000 ms (simulating normal heart rate); type: functional, Canis lupus familiaris, Purkinje fiber; method in brief: as §3
Canis familiaris [16] = test: Mean arterial pressure by the compound in open chest anesthetized dog, after iv administration at a dose of 0.05 mg/kg.; type: functional, Canis lupus familiaris, Artery; method in brief: as §1
Canis familiaris [17] = test: Ventricular conduction time by the compound in open chest anesthetized dog, after iv administration at a dose of 0.50 mg/kg.; type: functional, Canis lupus familiaris, Heart; details: dose 0.5 mg/kg; method in brief: as §2
Canis familiaris [18] = test: Ventricular effective refractory period by the compound in open chest anesthetized dog, after iv administration at a dose of 0.05 mg/kg.; type: functional, Canis lupus familiaris, Heart
Canis familiaris [19] = organism: Canis familiaris; test: Maximum rate of rise of the upstroke of transmembrane potential, in canine Purkinje Fibers at a concentration of 0.01 uM at 300 ms (simulating tachycardia); type: functional; details: Canis lupus familiaris, Purkinje fiber; method in brief: as §4
Canis familiaris [20] = test: Atrial conduction time by the compound in open chest anesthetized dog, after iv administration at a dose of 0.50 mg/kg.; type: functional, Canis lupus familiaris, Cardiac atrium; details: dose 0.5 mg/kg
Method in brief: (§6)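 Mongrel dogs anesthetized with sodium pentobarbital (30 mg/kg iv, then 5 mg/kg per h), chest opened, paced at BCL 300 ms. Atrial conduction time was taken as the interval between electrograms recorded at the proximal and distal sites of the atrial recording electrode array, before and after iv or intraduodenal dosing. Values are changes from control.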

Canis familiaris [21] = organism: Canis familiaris; test: repolarization to reach -60mV, in canine Purkinje Fibers at a concentration of 0.10 uM at 1000 ms (simulating normal heart rate); type: functional, Canis lupus familiaris, Purkinje fiber; method in brief: as §3
Canis familiaris [22] = test: Heart beat by the compound in open chest anesthetized dog, after iv administration at a dose of 0.25 mg/kg.; type: functional, Canis lupus familiaris; method in brief: as §1
Canis familiaris [23] = test: Atrial conduction time by the compound in open chest anesthetized dog, after iv administration at a dose of 0.25 mg/kg.; type: functional, Canis lupus familiaris, Cardiac atrium; method in brief: as §6
Canis familiaris [24] = organism: Canis familiaris; test: Maximum rate of rise of the upstroke of transmembrane potential, in canine Purkinje Fibers at a concentration of 0.03 uM at 1000 ms (simulating normal heart rate); type: functional; details: Canis lupus familiaris, Purkinje fiber; method in brief: as §4
Canis familiaris [25] = organism: Canis familiaris; test: Repolarization to reach -60mV, in canine Purkinje Fibers at a concentration of 0.01 uM at 300 ms (simulating tachycardia); type: functional, Canis lupus familiaris, Purkinje fiber; method in brief: as §4
Canis familiaris [26] = test: Ventricular conduction time by the compound in open chest anesthetized dog, after iv administration at a dose of 0.05 mg/kg.; type: functional, Canis lupus familiaris, Heart; method in brief: as §2
Canis familiaris [27] = organism: Canis familiaris; test: Repolarization to reach -60mV, in canine Purkinje Fibers at a concentration of 0.10 uM at 300 ms (simulating tachycardia); type: functional, Canis lupus familiaris, Purkinje fiber; method in brief: as §4
Canis familiaris [28] = organism: Canis familiaris; test: Maximum rate of rise of the upstroke of transmembrane potential, in canine Purkinje Fibers at a concentration of 0.10 uM at 300 ms (simulating tachycardia); type: functional; details: Canis lupus familiaris, Purkinje fiber; method in brief: as §4
Canis familiaris [29] = test: Atrial conduction time by the compound in open chest anesthetized dog, after iv administration at a dose of 0.05 mg/kg.; type: functional, Canis lupus familiaris, Cardiac atrium; method in brief: as §6

SMILES | MBP (Canis familiaris [1]) | VCT (Canis familiaris [2]) | APD (Canis familiaris [3]) [%] | HR (Canis familiaris [5]) | AERP (Canis familiaris [6]) | AERP (Canis familiaris [8]) | MBP (Canis familiaris [9]) | VERP (Canis familiaris [10]) | AERP (Canis familiaris [11]) | VERP (Canis familiaris [13]) | HR (Canis familiaris [14]) | APD (Canis familiaris [15]) [%] | MBP (Canis familiaris [16]) | VCT (Canis familiaris [17]) | VERP (Canis familiaris [18]) | ACT (Canis familiaris [20]) | APD (Canis familiaris [21]) [%] | HR (Canis familiaris [22]) | ACT (Canis familiaris [23]) | APD (Canis familiaris [25]) [%] | other results
CN(CCOc1ccc(NS(C)(=O)=O)cc1)CCc1ccc(NS(C)(=O)=O)cc1 [DOFETILIDE] | -2 | -5 | 37 | -24 | 65 | 60 | 1 | 27 | 46 | 25 | -14 | 67 | 1 | -4 | 23 | -9 | 85 | -21 | -6 | 22 | Vmax (Canis familiaris [4]): 7; Vmax (Canis familiaris [7]): 4; Vmax (Canis familiaris [12]): 5; Vmax (Canis familiaris [19]): 4; Vmax (Canis familiaris [24]): 2; VCT (Canis familiaris [26]): -4; APD (Canis familiaris [27]): 29%; Vmax (Canis familiaris [28]): 5; ACT (Canis familiaris [29]): -4
Cc1cccc(CCN2CCC(C(=O)c3ccc(NS(C)(=O)=O)cc3)CC2)n1 | -15 | -2 | 27 | -29 | 44 | 38 | -11 | 24 | 28 | 23 | -10 | 53 | 2 | -3 | 18 | 1 | 54 | -25 | 1 | 11 | VCT (Canis familiaris [26]): -3; APD (Canis familiaris [27]): 24%; ACT (Canis familiaris [29]): 1
